Results from ChEMBL document CHEMBL4732106, “Paracetamol analogues conjugated by FAAH induce TRPV1-mediated antinociception without causing acute liver toxicity” (Eur J Med Chem, 2021).
Active and inactive are the calls of the source. No cut-off for these calls is given here.

Columns and labels:
Mus musculus [1] = test: Antipyretic activity against LPS-induced C57BL/6 mouse model of hyperthermia assessed as reduction in body temperature at 30 mg/kg, ip measured after 75 mins; assay type: functional, organism-based
Outline: (§1)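 Male C57BL/6 mice carried telemetry and recovered ≥1 week before use, housed at 29 °C ambient (near-thermoneutral). LPS 100 μg kg⁻¹ i.p. or saline was given, then drug or Ringer's acetate vehicle i.p. 3 h later. Core temperature was recorded continuously and analysed at the nadir time point. n = 4–9 per group.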

Mus musculus [2] = test: Antipyretic activity against LPS-induced C57BL/6 mouse model of hyperthermia assessed as PGE2 level in diencephalon at 30 mg/kg, ip measured after 40 mins by LC-MS/MS analysis relative to control; assay type: functional
Outline: (§2)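 Male C57BL/6 mice got LPS (E. coli O111:B4, 100 μg kg⁻¹ i.p.) or saline, then 3 h later the drug i.p. in Ringer's acetate vehicle. Diencephalon was taken 40 min later and homogenized in Tris/EDTA/ascorbate with 10 μM MAFP and 100 μM ibuprofen. Prostanoids were quantified by negative-ion LC-MS/MS and expressed as % of LPS + vehicle. n = 6.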

Mus musculus [3] = test: Antipyretic activity against LPS-induced C57BL/6 mouse model of hyperthermia assessed as PGF2alpha level in diencephalon at 30 mg/kg, ip measured after 40 mins by LC-MS/MS analysis relative to control; assay type: functional; outline: as §2
[4] = Hepatotoxicity in C57BL/6 mouse assessed as centrilobular necrosis at 300 mg/kg, ip measured after 12 hrs by H and E staining based microscopic analysis; assay type: toxicity, organism-based; details: in vivo
Outline: (§3)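 Male C57BL/6 mice (8 weeks) were fasted 12–16 h, then given 300 mg kg⁻¹ i.p. in saline. At 12 h, blood was taken for serum ALT/AST (automated analyser). The left medial liver lobe was fixed in 4% formaldehyde, cryosectioned at 10 μm and stained with H&E. The ALT/AST ratio was tested against 1. Mean ± SEM, n = 6–7.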

[5] = Hepatotoxicity in C57BL/6 mouse assessed as change in ALT level at 300 mg/kg, ip measured after 12 hrs; assay type: toxicity, organism-based; details: in vivo; outline: as §3
[6] = Prodrug conversion in FAAH-/- mouse brain assessed as N-arachidonoyl conjugate level per g protein at 0.1 mM measured after 20 mins by LC-MS/MS analysis; assay type: ADME, tissue-based; details: in vitro, 100 µM
Outline: (§4)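 Brains from FAAH+/+ or FAAH-/- mice were homogenized in ice-cold 10 mM Tris with 1 mM EDTA and 0.3 mM ascorbic acid. Aliquots were incubated with 0.1 mM primary amine for 20 min at 37 °C with stirring. Reactions were stopped with cold acetone containing AM404-d4 internal standard, and conjugates were measured by LC-MS/MS. n = 5–7.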

[7] = Prodrug conversion in FAAH-/- mouse brain assessed as N-arachidonoyl conjugate level per g protein at 100 mg/kg, ip measured after 20 mins by LC-MS/MS analysis; assay type: ADME, organism-based; parameters: unit: pmol/g protein; details: in vivo
Outline: (§5)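 FAAH+/+ and FAAH-/- mice (both sexes) received the primary amine i.p. in saline (sometimes with 5% DMSO). Brains were collected 20 min later, frozen, and homogenized in Tris/EDTA/ascorbate with 10 μM MAFP. N-arachidonoyl conjugates were quantified by positive-ion LC-MS/MS and normalized to protein.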

[8] = target: T1, Fatty-acid amide hydrolase 1 (Mus musculus, UniProt O08914); test: Substrate activity at FAAH in FAAH+/+ mouse brain assessed as N-arachidonoyl conjugate level per g protein at 0.1 mM measured after 20 mins by LC-MS/MS analysis; assay type: ADME, tissue-based; details: 100 µM; outline: as §4
T1 sequence (O08914 whole entry): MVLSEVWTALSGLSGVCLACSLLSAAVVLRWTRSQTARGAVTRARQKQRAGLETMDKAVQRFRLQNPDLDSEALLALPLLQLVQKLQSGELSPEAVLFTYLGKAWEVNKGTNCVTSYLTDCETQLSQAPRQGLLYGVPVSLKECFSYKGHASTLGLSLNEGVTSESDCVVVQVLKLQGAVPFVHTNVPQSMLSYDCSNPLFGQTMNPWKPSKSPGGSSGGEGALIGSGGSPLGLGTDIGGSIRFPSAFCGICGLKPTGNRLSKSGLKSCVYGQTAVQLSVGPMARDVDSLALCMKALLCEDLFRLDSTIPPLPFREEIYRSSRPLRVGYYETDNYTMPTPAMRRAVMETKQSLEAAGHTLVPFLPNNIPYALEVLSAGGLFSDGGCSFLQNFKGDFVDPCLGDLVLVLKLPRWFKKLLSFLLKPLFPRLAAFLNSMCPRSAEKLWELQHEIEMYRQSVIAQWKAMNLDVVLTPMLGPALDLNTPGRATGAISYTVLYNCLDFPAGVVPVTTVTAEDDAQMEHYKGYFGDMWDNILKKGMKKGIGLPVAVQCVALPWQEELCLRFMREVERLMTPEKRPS

Mus musculus [9] = test: Hepatotoxicity in C57BL/6 mouse assessed as change in ALT/AST ratio at 300 mg/kg, ip measured after 12 hrs; assay type: functional; outline: as §3
[10] = Prodrug conversion in FAAH+/+ mouse brain assessed as N-arachidonoyl conjugate level per g protein at 100 mg/kg, ip measured after 20 mins by LC-MS/MS analysis; assay type: ADME, organism-based; parameters: unit: pmol/g protein; details: in vivo; outline: as §5
Mus musculus [11] = test: Antipyretic activity against LPS-induced C57BL/6 mouse model of hyperthermia assessed as TXB2 level in diencephalon at 30 mg/kg, ip measured after 40 mins by LC-MS/MS analysis relative to control; assay type: functional; outline: as §2
Mus musculus [12] = test: Antipyretic activity against LPS-induced C57BL/6 mouse model of hyperthermia assessed as 6-keto-PGF1alpha level in diencephalon at 30 mg/kg, ip measured after 40 mins by LC-MS/MS analysis relative to control; assay type: functional; outline: as §2
Mus musculus [13] = test: Antipyretic activity against LPS-induced C57BL/6 mouse model of hyperthermia assessed as TXB2 level in diencephalon at 100 mg/kg, ip measured after 40 mins by LC-MS/MS analysis relative to control; assay type: functional; outline: as §2
[14] = Inhibition of prostanoid synthesis in FAAH+/+ mouse assessed as 6-keto-PGF1alpha level in diencephalon at 150 mg/kg, ip measured after 40 mins by LC-MS/MS analysis relative to control; assay type: functional; parameters: scale not given: the % may be the effect or the level left
Outline: (§6)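 In a separate set, FAAH+/+ (n = 10–11) and FAAH-/- (n = 5) mice received LPS 100 μg kg⁻¹ i.p., then paracetamol 150 mg kg⁻¹ i.p. 3 h later. Diencephalic PGE2, PGF2α, 6-keto-PGF1α and TXB2 were measured by negative-ion LC-MS/MS and expressed as % of febrile vehicle-treated animals. Values below the detection limit were set to 1/4 of that limit.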

[15] = Inhibition of prostanoid synthesis in FAAH-/- mouse assessed as PGE2 level in diencephalon at 150 mg/kg, ip measured after 40 mins by LC-MS/MS analysis relative to control; assay type: functional; parameters: scale not given: the % may be the effect or the level left; outline: as §6
[16] = Inhibition of prostanoid synthesis in FAAH+/+ mouse assessed as PGE2 level in diencephalon at 150 mg/kg, ip measured after 40 mins by LC-MS/MS analysis relative to control; assay type: functional; parameters: scale not given: the % may be the effect or the level left; outline: as §6
Mus musculus [17] = test: Antipyretic activity against LPS-induced C57BL/6 mouse model of hyperthermia assessed as PGE2 level in diencephalon at 100 mg/kg, ip measured after 40 mins by LC-MS/MS analysis relative to control; assay type: functional; outline: as §2
Mus musculus [18] = test: Antipyretic activity against LPS-induced C57BL/6 mouse model of hyperthermia assessed as PGF2alpha level in diencephalon at 100 mg/kg, ip measured after 40 mins by LC-MS/MS analysis relative to control; assay type: functional; outline: as §2
[19] = Inhibition of prostanoid synthesis in FAAH+/+ mouse assessed as PGF2alpha level in diencephalon at 150 mg/kg, ip measured after 40 mins by LC-MS/MS analysis relative to control; assay type: functional; parameters: scale not given: the % may be the effect or the level left; outline: as §6
Mus musculus [20] = test: Antipyretic activity against LPS-induced C57BL/6 mouse model of hyperthermia assessed as 6-keto-PGF1alpha level in diencephalon at 100 mg/kg, ip measured after 40 mins by LC-MS/MS analysis relative to control; assay type: functional; outline: as §2
[21] = Inhibition of prostanoid synthesis in FAAH+/+ mouse assessed as TXB2 level in diencephalon at 150 mg/kg, ip measured after 40 mins by LC-MS/MS analysis relative to control; assay type: functional; parameters: scale not given: the % may be the effect or the level left; outline: as §6
[22] = Inhibition of prostanoid synthesis in FAAH-/- mouse assessed as TXB2 level in diencephalon at 150 mg/kg, ip measured after 40 mins by LC-MS/MS analysis relative to control; assay type: functional; parameters: scale not given: the % may be the effect or the level left; outline: as §6
[23] = Inhibition of prostanoid synthesis in FAAH-/- mouse assessed as PGF2alpha level in diencephalon at 150 mg/kg, ip measured after 40 mins by LC-MS/MS analysis relative to control; assay type: functional; parameters: scale not given: the % may be the effect or the level left; outline: as §6
Mus musculus [24] = test: Antipyretic activity against LPS-induced C57BL/6 mouse model of hyperthermia assessed as reduction in body temperature at 100 mg/kg, ip measured after 75 mins; assay type: functional, organism-based; outline: as §1
[25] = Inhibition of prostanoid synthesis in FAAH-/- mouse assessed as 6-keto-PGF1alpha level in diencephalon at 150 mg/kg, ip measured after 40 mins by LC-MS/MS analysis relative to control; assay type: functional; parameters: scale not given: the % may be the effect or the level left; outline: as §6

**Q.** With Nc1ccc(O)cc1 [4-AMINOPHENOL] as the molecule, how does the Activity (Mus musculus [1]) read?
**A.** inactive

**Q.** What about the Activity (Mus musculus [2]) of the same molecule?
**A.** 44%

**Q.** And the Activity (Mus musculus [3])?
**A.** 81%

**Q.** What about the Activity [4] of the same molecule?
**A.** Non-Toxic

**Q.** And the Activity [5]?
**A.** Non-Toxic

**Q.** What about the Drug metabolism [6] of the same molecule?
**A.** 0.05 nmol/g

**Q.** And the Drug metabolism [7]?
**A.** 24 pmol

**Q.** What about the Drug metabolism [8] of the same molecule?
**A.** 8.8 nmol/g

**Q.** What about the Ratio (Mus musculus [9]) of the same molecule?
**A.** >1

**Q.** What about the Drug metabolism [10] of the same molecule?
**A.** 1002 pmol

**Q.** What about the Activity (Mus musculus [11]) of the same molecule?
**A.** 60%

**Q.** What about the Activity (Mus musculus [12]) of the same molecule?
**A.** 60%

**Q.** Which Activity (Mus musculus [13]) does the source give for CC(=O)Nc1ccc(O)cc1 [ACETAMINOPHEN] here?
**A.** 36%

**Q.** What about the Activity [14] of the same molecule?
**A.** 15%

**Q.** And the Activity [15]?
**A.** 9%

**Q.** And the Activity [16]?
**A.** 8%

**Q.** What about the Activity (Mus musculus [17]) of the same molecule?
**A.** 13%

**Q.** And the Activity (Mus musculus [18])?
**A.** 18%

**Q.** And the Activity [19]?
**A.** 19%

**Q.** What about the Activity [4] of the same molecule?
**A.** Toxic

**Q.** And the Activity [5]?
**A.** Toxic

**Q.** And the Activity (Mus musculus [20])?
**A.** 17%

**Q.** And the Activity [21]?
**A.** 25%

**Q.** What about the Activity [22] of the same molecule?
**A.** 18%

**Q.** And the Activity [23]?
**A.** 10%

**Q.** And the Activity (Mus musculus [24])?
**A.** Active

**Q.** What about the Activity [25] of the same molecule?
**A.** 12%
